Assay results gathered from unrelated publications.
Lines come from different studies, so protocols differ.
ERBB2: Receptor tyrosine-protein kinase erbB-2 (ERBB2, Homo sapiens, UniProt P04626)
gag-pol reverse transcriptase: Gag-Pol polyprotein, reverse transcriptase (gag-pol, Human immunodeficiency virus 1, UniProt P03366)
gyrA: DNA gyrase subunit A (gyrA, Escherichia coli K-12, UniProt P0AES4)
PDE2A: cGMP-dependent 3',5'-cyclic phosphodiesterase (PDE2A, Homo sapiens, UniProt O00408)
PTK2B: Protein-tyrosine kinase 2-beta (PTK2B, Homo sapiens, UniProt Q14289)

SMILES	target	assay	setting	IC50
COc1ccc(S(=O)(=O)ON=C2C=C(C)C(=O)C(C)=C2)cc1	Histone acetyltransferase p300 (EP300, Homo sapiens, UniProt Q09472)	enzyme activity, inhibitor, radiometric	–	128000 nM
COC(=O)C1CCN(C(=O)Cc2ccc(NCc3cnc4nc(N)nc(N)c4n3)cc2)CC1	Cytochrome P450 2C19 (CYP2C19, Homo sapiens, UniProt P33261)	enzyme activity, inhibitor, luciferase	–	7760 nM
CS(=O)(=O)/C(C#N)=C/c1cccn1S(=O)(=O)c1c(F)c(F)c(F)c(F)c1F	Protein phosphatase methylesterase 1 (Homo sapiens, UniProt Q9Y570)	enzyme activity, inhibitor	–	> 20000 nM
COc1ccc2c(Oc3ccc4c(C(=O)Nc5ccccc5N)cccc4c3)ccnc2c1	cAMP-dependent protein kinase catalytic subunit alpha (PRKACA, Homo sapiens, UniProt P17612)	enzyme activity, inhibitor	–	> 500 nM
COc1ccc(-c2oc3ncnc(NCc4ccccc4)c3c2-c2ccc(OC)cc2)cc1	ERBB2	enzyme activity, inhibitor, radiometric	–	4600 nM
CC(=O)N[C@@H]1[C@@H](O)[C@H](O)[C@@H](CO)S[C@@H]1OP(=O)(O)OP(=O)(O)OC[C@H]1O[C@@H](n2ccc(=O)[nH]c2=O)[C@H](O)[C@@H]1O	UDP-N-acetylglucosamine--peptide N-acetylglucosaminyltransferase 110 kDa subunit (OGT, Homo sapiens, UniProt O15294)	enzyme activity, inhibitor	–	78800 nM
Cc1cc(C)cc(S(=O)(=O)c2c(C(=O)NCCCCCNS(=O)(=O)c3ccc(Cl)cc3)[nH]c3ccc(Cl)cc23)c1	gag-pol reverse transcriptase	enzyme activity, inhibitor, ELISA	–	120 nM
N#Cc1ccc(Nc2nc(N)cc(Oc3ccc(-c4ccc(C#N)cc4)c(C(F)(F)F)c3)n2)cc1	gag-pol reverse transcriptase	enzyme activity, inhibitor	–	90 nM
O=C1N=C(Nc2ccccc2)S/C1=C\c1ccccc1OCc1cn(Cc2ccc(Cl)cc2)nn1	Aldo-keto reductase family 1 member A1 (AKR1A1, Homo sapiens, UniProt P14550)	enzyme activity, inhibitor, absorbance	pH 6.2	54000 nM
CC(C)Oc1c(NC(=O)c2ccc(NC(=O)[C@H](CC(N)=O)NC(=O)c3ccc(NC(=O)c4ccc(C#N)c(Cl)c4)cc3)cc2)ccc(C(=O)Nc2ccc(C(=O)O)cc2)c1O	gyrA	enzyme activity, inhibitor	–	100 nM
C=CC(=O)Nc1cc(Nc2nccc(Nc3cc(Cl)c(F)cc3C(C)(C)O)n2)c(OC)cc1N1CC[C@@H](N(C)C)C1	ERBB2	enzyme activity, inhibitor	with preincubation	392 nM
CC(C)Oc1c(NC(=O)c2ccc(NC(=O)[C@H](CC(N)=O)NC(=O)c3ccc(NC(=O)c4ccc(NC(=O)c5ccc([N+](=O)[O-])cc5)cc4)cc3)cc2)ccc(C(=O)Nc2ccc(C(=O)O)cc2)c1O	gyrA	enzyme activity, inhibitor	–	2500 nM
Cc1cc(C)cc(S(=O)(=O)c2c(C(=O)NCCCCCNS(=O)(=O)c3cccs3)[nH]c3ccc(Cl)cc23)c1	gag-pol reverse transcriptase	enzyme activity, inhibitor, ELISA	–	220 nM
Nc1ncnc2c1c(Cc1cccc3ccccc13)nn2CC1CCNCC1	Tyrosine-protein kinase ABL1 (ABL1, Homo sapiens, UniProt P00519)	enzyme activity, inhibitor	–	> 20000 nM
N#Cc1ccc(Nc2nc(N)cc(Oc3ccc(-c4ccc(F)cc4)cc3F)n2)cc1	gag-pol reverse transcriptase	enzyme activity, inhibitor	–	60 nM
CC(C)Oc1c(NC(=O)c2ccc(NC(=O)[C@H](CC(N)=O)NC(=O)c3ccc(NC(=O)CCc4ccc(C#N)cc4)cc3)cc2)ccc(C(=O)Nc2ccc(C(=O)O)cc2)c1O	gyrA	enzyme activity, inhibitor	–	1000 nM
Cc1cc(C)cc(S(=O)(=O)c2c(C(=O)NCCCNS(=O)(=O)c3ccc(Cl)cc3)[nH]c3ccc(Cl)cc23)c1	gag-pol reverse transcriptase	enzyme activity, inhibitor, ELISA	–	78 nM
Cc1ccc(C(=O)Nc2ccc(S(=O)(=O)O)c3cc(S(=O)(=O)O)cc(S(=O)(=O)O)c23)cc1NC(=O)c1cccc(NC(=O)Nc2cccc(C(=O)Nc3cc(C(=O)Nc4ccc(S(=O)(=O)O)c5cc(S(=O)(=O)O)cc(S(=O)(=O)O)c45)ccc3C)c2)c1	P2X purinoceptor 2 (P2RX2, Homo sapiens, UniProt Q9UBL9)	calcium signal, antagonist	–	22500 nM
COc1ccc(S(=O)(=O)NCCCCCNC(=O)c2[nH]c3ccc(Cl)cc3c2S(=O)(=O)c2cc(C)cc(C)c2)cc1	gag-pol reverse transcriptase	enzyme activity, inhibitor, ELISA	–	160 nM
COc1cc(C[C@H]2C(=O)OC[C@@H]2Cc2ccc(OC)c(OC)c2)ccc1O	PDE2A	enzyme activity, inhibitor	–	> 20000 nM
CC(C)Oc1c(NC(=O)c2ccc(NC(=O)[C@H](CC(N)=O)NC(=O)c3ccc(NC(=O)C(C)Oc4ccc(C#N)cc4)cc3)cc2)ccc(C(=O)Nc2ccc(C(=O)O)cc2)c1O (some centres unmarked)	gyrA	enzyme activity, inhibitor	–	1800 nM

SMILES	target	assay	setting	IC50
N#Cc1ccc(Nc2nc(N)cc(Oc3ccc(-c4ccccc4C#N)cc3F)n2)cc1	gag-pol reverse transcriptase	enzyme activity, inhibitor	–	100 nM
O=C(Nc1cccc2[nH]ccc12)c1ccccc1	Alpha-synuclein, monomer (SNCA, Homo sapiens, UniProt P37840)	amyloid aggregation, inhibitor, fluorescence	–	~12900 nM
CC1(C)C(/C=C/C=C2/N(CCCc3ccccc3)c3ccc4ccccc4c3C2(C)C)=[N+](CCCc2ccccc2)c2ccc3ccccc3c21	Protein arginine N-methyltransferase 6 (PRMT6, Homo sapiens, UniProt Q96LA8)	enzyme activity, inhibitor, radiometric	–	750 nM
Cc1ccc(S(=O)(=O)NCCNC(=O)c2[nH]c3ccc(Cl)cc3c2S(=O)(=O)c2cc(C)cc(C)c2)cc1	gag-pol reverse transcriptase	enzyme activity, inhibitor, ELISA	–	75 nM
CC(C)Oc1c(NC(=O)c2ccc(NC(=O)[C@H](CC(N)=O)NC(=O)c3ccc(NC(=O)c4ccc([N+](=O)[O-])c5cccnc45)cc3)cc2)ccc(C(=O)Nc2ccc(C(=O)O)cc2)c1O	gyrA	enzyme activity, inhibitor	–	300 nM
Cc1cc(C)cc(S(=O)(=O)c2c(C(=O)NCCNS(=O)(=O)c3cccc(F)c3)[nH]c3ccc(Cl)cc23)c1	gag-pol reverse transcriptase	enzyme activity, inhibitor, ELISA	–	83 nM
N#Cc1ccc(Nc2nc(N)cc(Oc3c(F)cc(-c4ccc(C#N)cc4)cc3F)n2)cc1	gag-pol reverse transcriptase	enzyme activity, inhibitor	–	20 nM
COc1cc(/C=C2\SC(=O)NC2=O)cc(F)c1OCCNc1nc2c(cnn2C2CCCC2)c(=O)[nH]1	PDE2A	enzyme activity, inhibitor	–	167 nM
Cc1cc(C)cc(S(=O)(=O)c2c(C(=O)NCCCNS(=O)(=O)c3ccccc3)[nH]c3ccc(Cl)cc23)c1	gag-pol reverse transcriptase	enzyme activity, inhibitor, ELISA	–	84 nM
N#Cc1ccc(Nc2nc(N)cc(Oc3ccc(-c4ccc(C#N)c(F)c4)cc3F)n2)cc1	gag-pol reverse transcriptase	enzyme activity, inhibitor	–	70 nM
CCn1ncc2c1-c1cnc(N)c(c1)O[C@H](C)c1cc(F)ccc1-c1nn(C)nc1C2	PTK2B	enzyme activity, inhibitor, radiometric	–	14 nM
COc1c(C(=O)Nc2ccc(C(=O)O)cc2)ccc2nc(-c3cc(NC(=O)C(CC(N)=O)NC(=O)c4ccc(NC(=O)c5ccc(C#N)cc5)cc4)cn3C)[nH]c12 (centres unmarked)	gyrA	enzyme activity, inhibitor	–	10900 nM
N#Cc1ccc(Nc2nc(N)cc(Oc3c(F)cc(-c4ccccc4C#N)cc3F)n2)cc1	gag-pol reverse transcriptase	enzyme activity, inhibitor	–	30 nM
C[C@H]1Oc2cc(cnc2N)-c2c(nn(C)c2C#N)CN(C)C(=O)c2ccc(F)cc21	PTK2B	enzyme activity, inhibitor, radiometric	–	5.9 nM
Cc1cc(C)cc(S(=O)(=O)c2c(C(=O)NCCCCNS(=O)(=O)c3ccccc3)[nH]c3ccc(Cl)cc23)c1	gag-pol reverse transcriptase	enzyme activity, inhibitor, ELISA	–	130 nM
N#Cc1ccc(Nc2nc(N)cc(Oc3ccc(-c4ccccc4)cc3)n2)cc1	gag-pol reverse transcriptase	enzyme activity, inhibitor	–	570 nM
CC(C)Oc1c(NC(=O)c2ccc(NC(=O)[C@H](CC(N)=O)NC(=O)c3ccc(NC(=O)c4ccc(C#N)cn4)cc3)cc2)ccc(C(=O)Nc2ccc(C(=O)O)cc2)c1O	gyrA	enzyme activity, inhibitor	–	900 nM
CC[C@@H](C(=O)Nc1ccc(C(N)=O)c(F)c1)n1cc(OC)c(-c2cc(Cl)ccc2-n2cc(C(F)(F)F)nn2)cc1=O	Plasminogen (PLG, Homo sapiens, UniProt P00747)	enzyme activity, inhibitor	–	2100 nM
CC(C)Oc1c(NC(=O)c2ccc(NC(=O)[C@H](CC(N)=O)NC(=O)c3ccc(NC(=O)c4ccc5c(c4)COC5=O)cc3)cc2)ccc(C(=O)Nc2ccc(C(=O)O)cc2)c1O	gyrA	enzyme activity, inhibitor	–	1400 nM
N#Cc1ccc(Nc2nc(N)cc(Oc3ccc(-c4cccc(F)c4)cc3)n2)cc1	gag-pol reverse transcriptase	enzyme activity, inhibitor	–	330 nM
